# Screen size: about 20,000 compounds; about 25 (0.1%) were called active. This is one part of a sample in which actives are shown more often than they occur. Unmarked numbers belong to inactive results.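 How the source made its calls: active means mean replicate protection from cytokine-induced ATP loss at least 50% and at least 75% of replicates each reaching 50%; inconclusive means meets only one of the two criteria, mean or replicate share; inactive means fails both the mean and replicate share criteria.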
# Assay: preservation of ATP in cytokine-treated beta cells – cell-based, ATP luminescence, single point, primary screen (AID 488910)
# Settings: INS-1E cytokine-induced death, 48 h, at 10 µM, stronger effect = higher value, normalised: neutral wells 0, positive control 100
# Procedure, shortened: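 Assay system – rat INS-1E insulinoma cell line · Quantity – 8000 cells per well · Buffer or medium – RPMI without phenol red, 5% FBS · Schedule – 48 h co-treatment, 10 min post-lysis read · Technique – luminescent ATP assay (CellTiter-Glo)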
row,Compound,protection from cytokine-induced ATP loss
1,COc1ccc(CN(C)C[C@H]2Oc3c(NS(=O)(=O)c4ccccc4)cccc3C(=O)N([C@@H](C)CO)C[C@H]2C)cc1,2.69%
2,C[C@H](CO)N1C[C@H](C)[C@H](CN(C)C(=O)Nc2ccc(F)cc2)Oc2c(NC(=O)c3cnccn3)cccc2C1=O,8.13%
3,CC(C)NC(=O)Nc1ccc2c(c1)C(=O)N([C@@H](C)CO)C[C@@H](C)[C@H](CN(C)Cc1ccc(-c3ccccc3)cc1)O2,-8.83%
4,C[C@@H]1CN([C@H](C)CO)C(=O)Cc2cc(NS(=O)(=O)c3cn(C)cn3)ccc2O[C@@H]1CN(C)C(=O)Nc1ccccc1,10.7%
5,Cc1ccc(S(=O)(=O)Nc2ccc3c(c2)CC(=O)N([C@@H](C)CO)C[C@H](C)[C@H](CN(C)Cc2ccccc2)O3)cc1,12.2%
6,Cc1noc(C)c1NC(=O)Nc1ccc2c(c1)C(=O)N([C@@H](C)CO)C[C@H](C)[C@@H](CN(C)C(=O)Nc1ccccc1)O2,-2.87%
7,COc1ccc(NC(=O)Nc2ccc3c(c2)C(=O)N([C@H](C)CO)C[C@H](C)[C@H](CN(C)C(=O)Nc2c(C)noc2C)OCCCC[C@@H](C)O3)cc1,12%
8,C[C@H](CO)N1C[C@H](C)[C@@H](CN(C)Cc2ccc3c(c2)OCO3)Oc2c(cccc2N(C)C)C1=O,-11%
9,C[C@@H]1CN([C@H](C)CO)C(=O)c2cc(NS(C)(=O)=O)ccc2O[C@@H]1CN(C)S(C)(=O)=O,6.6%
10,COC(=O)CCCCCCC(=O)N/N=C/c1ccc(O)c(OC)c1,9.74%
11,C[C@@H]1CCCCO[C@@H](CN(C)CC2CC2)[C@@H](C)CN([C@H](C)CO)C(=O)c2cc(NC(=O)Nc3cccc4ccccc34)ccc2O1,-7.95%
12,COc1ccc(NC(=O)Nc2ccc3c(c2)C(=O)N([C@@H](C)CO)C[C@@H](C)[C@H](CN(C)Cc2ccc(Cl)c(Cl)c2)O3)cc1,-22.1%
13,C[C@H](CO)N1C[C@H](C)[C@H](CN(C)Cc2ccncc2)Oc2ccc(NC(=O)C3CCCCC3)cc2CC1=O,-9.96%
14,CN(C)CCCOc1ccc(/C=N/NC(=O)c2cccc(C(=O)NO)c2)cc1,-4.67%
15,C[C@@H]1CCCCO[C@H](CN(C)CC2CC2)[C@@H](C)CN([C@H](C)CO)C(=O)c2cc(NC(=O)Cc3ccccc3)ccc2O1,-0.194%
16,COc1ccc(NC(=O)Nc2cccc3c2O[C@H](CN(C)S(=O)(=O)c2ccc(F)cc2)[C@H](C)CN([C@H](C)CO)C3=O)cc1,-2.75%
17,C[C@@H]1CN([C@@H](C)CO)C(=O)Cc2cc(NC(=O)C3CCCCC3)ccc2O[C@@H]1CN(C)C(=O)Nc1ccc(C(F)(F)F)cc1,-12.7%
18,CC(C)NC(=O)N(C)C[C@H]1Oc2c(NC(=O)C3CCCCC3)cccc2C(=O)N([C@@H](C)CO)C[C@H]1C,10.6%

row,Compound,protection from cytokine-induced ATP loss
1,COc1ccc(NC(=O)N(C)C[C@@H]2Oc3c(NS(C)(=O)=O)cccc3C(=O)N([C@H](C)CO)C[C@H]2C)cc1,3.08%
2,C[C@@H]1CN([C@@H](C)CO)C(=O)c2cccc(NS(=O)(=O)c3ccc(F)cc3)c2O[C@H]1CN(C)S(=O)(=O)c1cccs1,2.23%
3,CC(C)NC(=O)N(C)C[C@H]1Oc2ccc(NS(C)(=O)=O)cc2CC(=O)N([C@@H](C)CO)C[C@@H]1C,2.48%
4,Cc1noc(C)c1NC(=O)Nc1ccc2c(c1)C(=O)N([C@H](C)CO)C[C@@H](C)[C@H](CN(C)Cc1ccncc1)O2,3.35%
5,C[C@@H]1CN([C@@H](C)CO)C(=O)c2cccc(NS(=O)(=O)c3ccc(Cl)cc3)c2O[C@@H]1CN(C)Cc1ccccc1,-3.08%
6,COc1ccc(NC(=O)N(C)C[C@@H]2Oc3c(NC(=O)C4CCOCC4)cccc3C(=O)N([C@H](C)CO)C[C@@H]2C)cc1,5.6%
7,CNC[C@H]1Oc2ccc(NS(=O)(=O)c3cn(C)cn3)cc2C(=O)N([C@@H](C)CO)C[C@@H]1C,-1.06%
8,CC(C)NC(=O)Nc1ccc2c(c1)C(=O)N([C@@H](C)CO)C[C@@H](C)[C@H](CN(C)C(=O)NC1CCCCC1)O2,4.32%
9,COc1ccc(NC(=O)N(C)C[C@H]2Oc3ccc(NC(=O)Nc4ccc5c(c4)OCO5)cc3C(=O)N([C@H](C)CO)C[C@H]2C)cc1,3.2%
10,COc1ccc(NC(=O)N(C)C[C@@H]2Oc3c(NS(=O)(=O)c4cn(C)cn4)cccc3C(=O)N([C@H](C)CO)C[C@@H]2C)cc1,-3.57%
11,COc1ccc(S(=O)(=O)N(C)C[C@H]2Oc3ccc(NC(=O)Nc4c(C)noc4C)cc3CC(=O)N([C@@H](C)CO)C[C@H]2C)cc1,6.69%
12,Cc1noc(C)c1NC(=O)Nc1cccc2c1O[C@H](CN(C)C(=O)Nc1ccccc1)[C@@H](C)CN([C@H](C)CO)C2=O,6.69%
13,C[C@@H]1CN([C@H](C)CO)C(=O)Cc2cc(NS(=O)(=O)c3cccs3)ccc2O[C@@H]1CN(C)Cc1ccc(C(=O)O)cc1,5.4%
14,C[C@H]1CN([C@@H](C)CO)C(=O)Cc2cc(NS(=O)(=O)c3cccs3)ccc2O[C@@H]1CN(C)S(=O)(=O)c1cn(C)cn1,6.75%
15,C[C@H](CO)N1C[C@H](C)[C@@H](CN(C)C(=O)Nc2ccccc2)Oc2c(NC(=O)CCCCCC(=O)Nc3ccccc3N)cccc2C1=O,4.22%
16,Cc1ccc(S(=O)(=O)N(C)C[C@@H]2Oc3c(NC(=O)c4ccncc4)cccc3C(=O)N([C@@H](C)CO)C[C@@H]2C)cc1,11.7%
17,C[C@H]1CN([C@@H](C)CO)C(=O)c2cccc(NC(=O)C3CCCCC3)c2O[C@H]1CN(C)C(=O)NC1CCCCC1,6.52%
18,O=C(NO)c1ccc(C(=O)N/N=C/c2cc(Br)cc(Br)c2O)cc1,29.8%
